Assay results from ChEMBL document CHEMBL4014350, “Alkoxyurea-Based Histone Deacetylase Inhibitors Increase Cisplatin Potency in Chemoresistant Cancer Cell Lines” (J Med Chem, 2017).

Legend:
[1] = Inhibition of HDAC in human CAL27 cells using Boc-Lys(epsilon-Ac)-AMC as substrate preincubated for 18 hrs followed by substrate addition measured after 3 hrs by fluorescence assay; type: cell-based; conditions: CAL-27
[2] = molecular target: T1, Protein deacetylase HDAC6 (Homo sapiens, UniProt Q9UBN7); experiment: Inhibition of full length human recombinant N-terminal GST-tagged HDAC6 expressed in baculovirus infected sf9 cells Z-(Ac)Lys-AMC as substrate measured after 90 mins by fluorescence assay
T1 sequence (Q9UBN7 whole entry): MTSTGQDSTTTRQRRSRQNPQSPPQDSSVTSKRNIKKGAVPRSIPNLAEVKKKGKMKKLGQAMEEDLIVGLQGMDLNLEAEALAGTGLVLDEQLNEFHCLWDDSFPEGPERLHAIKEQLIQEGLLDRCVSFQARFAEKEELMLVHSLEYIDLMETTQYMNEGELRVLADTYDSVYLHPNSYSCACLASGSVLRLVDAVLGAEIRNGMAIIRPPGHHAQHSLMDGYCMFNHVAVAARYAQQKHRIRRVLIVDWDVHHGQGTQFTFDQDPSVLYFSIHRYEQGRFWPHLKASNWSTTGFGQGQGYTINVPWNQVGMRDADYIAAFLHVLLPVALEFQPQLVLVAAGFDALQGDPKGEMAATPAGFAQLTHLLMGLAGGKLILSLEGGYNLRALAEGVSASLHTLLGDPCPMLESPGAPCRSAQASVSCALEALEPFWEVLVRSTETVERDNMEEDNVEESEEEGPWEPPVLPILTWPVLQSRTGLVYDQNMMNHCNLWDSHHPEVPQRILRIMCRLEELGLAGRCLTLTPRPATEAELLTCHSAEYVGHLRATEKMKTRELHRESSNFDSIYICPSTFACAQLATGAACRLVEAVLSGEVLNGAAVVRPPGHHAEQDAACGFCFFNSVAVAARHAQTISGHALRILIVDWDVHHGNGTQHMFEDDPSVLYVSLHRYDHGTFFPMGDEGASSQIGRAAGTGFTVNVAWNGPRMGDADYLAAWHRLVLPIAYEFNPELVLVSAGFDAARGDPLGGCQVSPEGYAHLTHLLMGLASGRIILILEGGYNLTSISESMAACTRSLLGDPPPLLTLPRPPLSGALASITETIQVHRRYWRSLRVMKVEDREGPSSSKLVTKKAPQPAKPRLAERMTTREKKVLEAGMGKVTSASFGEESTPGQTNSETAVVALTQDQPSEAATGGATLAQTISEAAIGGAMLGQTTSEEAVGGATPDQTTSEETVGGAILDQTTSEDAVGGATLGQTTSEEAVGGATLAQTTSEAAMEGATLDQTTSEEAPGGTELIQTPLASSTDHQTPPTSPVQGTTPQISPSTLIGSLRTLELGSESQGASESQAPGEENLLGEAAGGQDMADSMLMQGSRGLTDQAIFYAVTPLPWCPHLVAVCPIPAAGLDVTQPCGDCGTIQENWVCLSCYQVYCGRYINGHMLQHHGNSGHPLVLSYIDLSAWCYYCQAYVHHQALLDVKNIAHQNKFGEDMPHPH

CAL-27 [3] = experiment: Potentiation of 1 uM cisplatin-induced cytotoxicity against human CAL27 cells assessed as decrease in cell viability by measuring combination index at 600 uM preincubated for 48 hrs followed by cisplatin treatment measured after 72 hrs by MTT assay; type: functional
How it was run: (§1)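 HDAC inhibitor was added 48 h before cisplatin, then cells were exposed to cisplatin for 72 h and viability was read by MTT assay. Combination index was computed by the Chou–Talalay method: CI > 1 is antagonism, CI = 1 additive, CI < 0.9 synergism. Points with fraction affected below 0.20 were flagged.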

CAL-27 [4] = experiment: Potentiation of 1 uM cisplatin-induced cytotoxicity against human CAL27 cells assessed as decrease in cell viability by measuring combination index at 700 uM preincubated for 48 hrs followed by cisplatin treatment measured after 72 hrs by MTT assay; type: functional; how it was run: as §1
CAL-27 [5] = experiment: Potentiation of 1 uM cisplatin-induced cytotoxicity against human CAL27 cells assessed as decrease in cell viability by measuring combination index at 800 uM preincubated for 48 hrs followed by cisplatin treatment measured after 72 hrs by MTT assay; type: functional; how it was run: as §1
CAL-27 [6] = experiment: Potentiation of 2 uM cisplatin-induced cytotoxicity against human CAL27 cells assessed as decrease in cell viability by measuring combination index at 500 uM preincubated for 48 hrs followed by cisplatin treatment measured after 72 hrs by MTT assay; type: functional; conditions: in the assay text read “at 500 nM” for “at 500 uM”; how it was run: as §1
CAL-27 [7] = experiment: Potentiation of 2 uM cisplatin-induced cytotoxicity against human CAL27 cells assessed as decrease in cell viability by measuring combination index at 700 uM preincubated for 48 hrs followed by cisplatin treatment measured after 72 hrs by MTT assay; type: functional; conditions: in the assay text read “at 700 nM” for “at 700 uM”; how it was run: as §1
[8] = molecular target: T2, Histone deacetylase 1/6 (Homo sapiens) (UniProt Q13547+Q9UBN7); experiment: Inhibition of HDAC1/HDAC6 in human Cal27CisR cells assessed as potentiation of 5 uM cisplatin-induced cytotoxicity by measuring combination index at 500 uM preincubated for 48 hrs followed by cisplatin treatment measured after 72 hrs by MTT assay; type: cell-based
T2 sequence (Q13547 whole entry, looked up, one chain of several): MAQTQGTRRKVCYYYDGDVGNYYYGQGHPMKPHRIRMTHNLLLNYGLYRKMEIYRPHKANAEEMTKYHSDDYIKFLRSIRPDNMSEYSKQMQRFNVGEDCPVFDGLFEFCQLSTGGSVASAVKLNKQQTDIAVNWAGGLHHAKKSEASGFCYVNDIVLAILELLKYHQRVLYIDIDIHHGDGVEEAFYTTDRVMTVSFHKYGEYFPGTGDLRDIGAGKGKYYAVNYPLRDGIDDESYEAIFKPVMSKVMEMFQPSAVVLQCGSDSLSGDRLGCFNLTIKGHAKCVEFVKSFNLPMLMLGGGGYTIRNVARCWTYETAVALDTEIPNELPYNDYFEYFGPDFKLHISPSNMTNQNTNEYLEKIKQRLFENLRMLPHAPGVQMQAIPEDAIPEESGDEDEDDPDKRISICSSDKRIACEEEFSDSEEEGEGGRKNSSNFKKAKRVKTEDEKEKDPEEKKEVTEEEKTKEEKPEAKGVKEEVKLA
How it was run: (§2)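 Cal27 and cisplatin-resistant Cal27CisR cells were preincubated with the HDAC inhibitor for 48 h, then given cisplatin in combination. Viability was read by MTT after 72 h. The combination index was computed by the Chou–Talalay method: CI > 1 is antagonism, CI = 1 is additive, and CI < 0.9 is synergism. Points with fraction affected below 0.20 were flagged.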

[9] = molecular target: T2, Histone deacetylase 1/6 (Homo sapiens); experiment: Inhibition of HDAC1/HDAC6 in human Cal27CisR cells assessed as potentiation of 5 uM cisplatin-induced cytotoxicity by measuring combination index at 600 uM preincubated for 48 hrs followed by cisplatin treatment measured after 72 hrs by MTT assay; type: cell-based; how it was run: as §2
[10] = molecular target: T2, Histone deacetylase 1/6 (Homo sapiens); experiment: Inhibition of HDAC1/HDAC6 in human Cal27CisR cells assessed as potentiation of 10 uM cisplatin-induced cytotoxicity by measuring combination index at 600 nM preincubated for 48 hrs followed by cisplatin treatment measured after 72 hrs by MTT assay
[11] = molecular target: T2, Histone deacetylase 1/6 (Homo sapiens); experiment: Inhibition of HDAC1/HDAC6 in human Cal27CisR cells assessed as potentiation of 10 uM cisplatin-induced cytotoxicity by measuring combination index at 700 nM preincubated for 48 hrs followed by cisplatin treatment measured after 72 hrs by MTT assay
[12] = molecular target: T2, Histone deacetylase 1/6 (Homo sapiens); experiment: Inhibition of HDAC1/HDAC6 in human Cal27CisR cells assessed as potentiation of 3.16 uM cisplatin-induced cytotoxicity by measuring combination index at 700 nM preincubated for 48 hrs followed by cisplatin treatment measured after 72 hrs by MTT assay

Row | Compound | IC50 [1] [nM] | IC50 [2] [nM] | CI (CAL-27 [3]) | CI (CAL-27 [4]) | CI (CAL-27 [5]) | CI (CAL-27 [6]) | CI (CAL-27 [7]) | CI [8] | CI [9] | CI [10] | CI [11] | CI [12]
1 | COc1cc(NC(=O)NOCCCCCC(=O)NO)c2ncccc2c1 | 900 | 6.1 | 0.57 | 0.63 | 0.56 | 0.49 | 0.43 | 0.96 | 0.6 | 0.36 | 0.33 | 0.56
2 | COc1cc(NC(=O)NOCCCCCC(=O)NO)c2nccc(C)c2c1 | 600 | 24.8 | 0.37 | 0.43 | 0.41 | 0.27 | 0.36 | 0.28 | 0.25 | 0.2 | 0.21 | 0.28
3 | COc1cc(NC(=O)NOCCCCCC(=O)NO)c2nc(OC)cc(C)c2c1 | 500 | 2.8 | 0.53 | 0.61 | 0.69 | 0.42 | 0.6 | 0.19 | 0.2 | 0.17 | 0.2 | 0.28
